Bioassay records (PubChem)
Compounds with a hit are over-represented: about 2.7% of the library has one in this group of screens.
TCR-CD3 inh: blocks the human TCR-CD3 interaction | 0.37% of 360,000 active | TAMRA-labeled TCR probe fluorescence, biochemical | inhibition, % at 9.4 µM;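 note: recombinant mutant TCR 2C K166C tagged with TAMRA read by polarization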
SIAE inh: blocks human sialic acid acetylesterase; AID 1053197; inhibition, % at 9.66 µM; SIAE FP-Rh probe binding, fluorescence polarization; Q9HAT2; 0.69% of 370,000 active;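 active = inhibition above a cutoff: mean of compounds within the control limits plus 3 SD of those, cut at about 17% in these data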
Target sequence (Q9HAT2 whole entry, looked up): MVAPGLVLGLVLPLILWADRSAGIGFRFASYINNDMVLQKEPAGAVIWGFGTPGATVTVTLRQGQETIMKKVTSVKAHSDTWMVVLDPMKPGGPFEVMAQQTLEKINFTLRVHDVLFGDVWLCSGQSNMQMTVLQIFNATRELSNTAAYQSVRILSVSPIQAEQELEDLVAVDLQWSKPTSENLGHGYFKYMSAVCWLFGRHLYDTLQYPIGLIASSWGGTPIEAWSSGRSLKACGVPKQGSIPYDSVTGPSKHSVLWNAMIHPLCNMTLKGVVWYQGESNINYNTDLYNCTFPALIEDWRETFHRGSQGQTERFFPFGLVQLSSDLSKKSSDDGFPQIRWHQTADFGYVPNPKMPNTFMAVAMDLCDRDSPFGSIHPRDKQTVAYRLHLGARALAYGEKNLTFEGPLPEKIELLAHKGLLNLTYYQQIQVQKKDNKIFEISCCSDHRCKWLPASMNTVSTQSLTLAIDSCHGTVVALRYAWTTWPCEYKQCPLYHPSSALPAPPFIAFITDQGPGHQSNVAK
ABHD4 inh: ABHD4 (mouse) inhibition, primary FP screen; Q8VD66; purified mABHD4, FP-Rh probe fluorescence polarization; inhibition, % at 8.92 µM; 0.54% of 370,000 active; AID 720543;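 active = inhibition exceeding the mean over every tested compound plus 3 SD, cut at about 30% in these data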
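Assay system: mouse ABHD4 enzyme, wild type / Also added: fluorescent activity-based probe FP-Rh / Doses: single nominal dose of 8.92 µM, 0.89% DMSO final / Timing: 45 min compound pre-incubation plus 60 min probe step, 25 °C / Signal: FP readout, ex 525 nm / em 598 nm / Control set: S159A mutant/DMSO as 100%, compound-well median as 0%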
HTRA1 inhibitor: blocks human HTRA1 serine peptidase | 0.5% of 340,000 active | inhibition, % at 5.96 µM | Q92743 | recombinant HTRA1, FP-rhodamine activity-based probe, fluorescence polarization; in the data active = inhibition above about 36%
PRMT1 FP inh: PRMT1 (human) inhibition, primary screen. 1.3% of 370,000 active. Q99873. AID 652257. inhibition, % at 2.79 µM. recombinant PRMT1, activity-based probe fluorescence polarization;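 active = inhibition above about 21% made by adding two undisclosed values, limit read from the data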
HTRA1 inh conf: confirmation of human HTRA1 inhibitors; recombinant HTRA1, FP-rhodamine activity-based probe, fluorescence polarization; AID 540248; inhibition, % at 5.96 µM; shares compounds with HTRA1 inhibitor; 66% of 1,600 active;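 active = mean inhibition over three repeats above a set limit taken from the earlier primary screen, cut at about 37% in these data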;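 note: inhibitors block probe binding so polarization drops and inhibition rises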
BSA probe FL: interferes with TAMRA-BSA probe, flagging TCR-CD3 hits. shares compounds with TCR-CD3 inh. TAMRA-labeled BSA probe fluorescence counterscreen. inhibition, % at 9.4 µM. 10% of 1,200 active; in the data active = inhibition above about 23%
TCR-CD3 conf: TCR-CD3 interaction inhibition, confirmation; TAMRA-labeled TCR probe fluorescence binding assay; 48% of 1,200 active; inhibition, % at 9.4 µM; shares compounds with TCR-CD3 inh; AID 652036
PRMT1 confirm: PRMT1 (human) inhibition, FP confirmation; shares compounds with PRMT1 FP inh; recombinant His-PRMT1, activity-based probe fluorescence polarization; inhibition, % at 2.79 µM; 42% of 3,300 active;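 active = mean inhibition across replicates above the hit cutoff derived for the earlier primary screen, cut at about 22% in these data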
mABHD4 conf: confirmation of mouse ABHD4 inhibitors; shares compounds with ABHD4 inh; purified mABHD4, FP-Rh probe fluorescence polarization; inhibition, % at 8.92 µM; 55% of 1,800 active; AID 720658;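 active = mean inhibition across replicates above the hit cutoff set in the primary screen, cut at about 30% in these data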
Numbers stand for hits; . = inactive; / = no result given; ! = repeats disagree. Cut-off read from the data, not from the text of the source, unless noted: active = inhibition above about 19%; inactive = the rest.

SMILES | TCR-CD3 inh | SIAE inh | ABHD4 inh | HTRA1 inhibitor | PRMT1 FP inh | HTRA1 inh conf | mABHD4 conf | others
Cc1ccc(C2=C(O)C(=O)C(c3ccc(C)cc3)=C(O)C2=O)cc1 | . | . | 46 | 85 | . | 98 | 60
CCCCCNC(=O)C1C(=O)Nc2ccccc2C(=O)N1c1ccc(OC)cc1 (centres undefined) | . | . | . | / | . | / | /
CCN(CC)c1ccc(N=Cc2cc(Br)ccc2O)cc1 | . | . | 45 | 60 | 22 | . | .
CC1CCCCC1NC(=O)COC(=O)c1c2c(nc3ccccc13)/C(=C/c1ccco1)CC2 (centres undefined) | . | . | 38 | 81 | . | . | .
CC(Nc1cccc2ccccc12)C(=O)N/N=C/c1ccccn1 (centres undefined) | . | . | 48 | 46 | 25 | . | .
Cc1ccc(S(=O)(=O)NCC2(c3ccccc3)CCN(C)CC2)cc1 | . | . | . | . | . | / | /
O=C(O)c1ccccc1NS(=O)(=O)c1ccc(N/N=C/c2cccc(O)c2O)c([N+](=O)[O-])c1 | 25 | . | 86 | 74 | 35 | 78 | 77 | BSA probe FL=.;TCR-CD3 conf=24;PRMT1 confirm=29
COc1ccc(Nc2c([N+](=O)[O-])ccc3c2=NC2(CCCCC2)N=3)cc1 | . | . | 31 | 55 | . | 52 | 40
[N-]=C=C1C(=O)NC(=O)C([n+]2ccc(-c3ccncc3)cc2)C1c1ccccc1C(F)(F)F (centres undefined) | . | . | . | . | . | / | /
CN(C)c1ccc(N/C=C/C(=O)c2ccccc2)cc1 | . | . | 46 | 54 | 22 | . | .
Oc1ccc(/C=N/N(Cc2ccccc2)c2ccccc2)c(O)c1O | . | . | 34 | 68 | . | 55 | 46
COc1ccccc1N=Nc1ccc(O)c2ncccc12 | . | . | 38 | 81 | . | 62 | 36
C[n+]1c(-c2ccccc2)cc2c(=Cc3ccc([N+](=O)[O-])cc3)c3ccccc3n21 | . | . | 31 | 80 | . | . | 38
Oc1cc(CNCc2ccccc2)c(O)cc1CNCc1ccccc1 | . | . | 41 | 57 | . | 52 | 58
O=C(O)CSc1cc(NS(=O)(=O)c2ccc(Br)cc2)c2ccccc2c1O | . | . | 49 | 46 | 57 | . | 49
COc1cc(C=NNc2ccc(S(=O)(=O)Nc3ccccc3C(=O)O)cc2[N+](=O)[O-])ccc1O | . | . | 64 | 49 | . | 75 | 91
O=C(O)c1ccccc1NS(=O)(=O)c1ccc(NNC(=S)Nc2ccc(OC(F)F)cc2)c([N+](=O)[O-])c1 | . | . | 72 | 67 | 23 | 118 | 140
CC1N=C(SCC(=O)c2ccc(F)cc2)N2C(C)N=C(SCC(=O)c3ccc(F)cc3)N12 (centres undefined) | . | . | . | . | . | / | /
O=C(COc1ccc(-c2ccccc2)cc1)NNC(=O)NC1CCCCC1 | . | . | . | . | . | / | /
Cc1cccc(C)c1N=Nc1c(C)cc(O)cc1C | . | . | 32 | 47 | . | 50 | 39
O=C(NNC(=O)c1ccccc1O)c1ccc(NS(=O)(=O)c2ccc(F)c(F)c2)cc1 | . | . | . | . | . | / | /
COc1ccc(C2=CC(=O)N(Nc3ccccc3)C2=O)cc1 | . | . | . | / | . | / | /
O=[N+]([O-])c1cc(Cl)cc(/C=N/NC(=S)Nc2ccc(S(=O)(=O)N3CCOCC3)cc2)c1O | 42 | . | 57 | 62 | . | 59 | 118 | BSA probe FL=.;TCR-CD3 conf=43
CCOC(=O)c1c(-c2ccc(C)o2)csc1NC(=S)NC(=O)c1cccs1 | . | . | . | . | . | / | /
CN(Cc1ccco1)C(=O)c1cccc2c1C(=O)N(Cc1cccnc1)C2 | / | . | . | / | . | / | /
SMILES | TCR-CD3 inh | SIAE inh | ABHD4 inh | HTRA1 inhibitor | PRMT1 FP inh | HTRA1 inh conf | mABHD4 conf | others
COC(=O)c1cc2c(c3c4cc(F)ccc4n(S(=O)(=O)c4ccccc4)c13)C(=O)N(Cc1ccco1)C2 | . | . | . | / | . | / | /
CCOC(=O)[C@]12CCCCC/C=C\1N(CCc1ccc(Cl)cc1)C(=O)[C@H]2CC(=O)NCc1cccs1 | / | . | . | / | . | / | /
O=C(CCN1C(=O)/C(=C/c2ccccc2Cl)SC1=S)NN1CCOCC1 | . | . | . | . | . | / | /
COc1cccc(OC)c1C(=O)NC(=O)Oc1c(F)cccc1F | . | . | . | . | . | / | /
CC(=O)OC[C@]12CC[C@H]3[C@@](C)(CC[C@H]4C(C)(C)CCC[C@]34C)[C@@H]1CC(C1=CC(=O)OC1O)O2 (some centres undefined) | . | . | . | / | . | / | /
COC(=O)[C@]12C[C@H](CC(=O)NCCc3ccccc3OC)C(=O)N(CCC3=CCCCC3)C1=C[C@H](COCc1ccccc1)O[C@@H]2C | . | . | . | / | . | / | /
O=C1c2c(O)ccc(O)c2C(=O)c2c(NCCNCCO)ccc(NCCNCCO)c21 | . | . | 33! | 72 | . | 59 | 37
Oc1ccc(-c2nc(-c3ccc(O)c(O)c3)cs2)cc1 | . | . | 33 | 55 | . | 55 | 32
Cc1ccccc1NC(=O)CN1C(=O)CCSc2ccccc21 | / | . | . | / | . | / | /
Cc1ccc(C)n1-c1ccc(N(C)C)cc1 | . | . | 32 | 38 | . | 40 | .
CCOC(=O)CN1C(=O)[C@]2(OCCC=C[C@H]2C)c2ccccc21 | . | . | . | / | . | / | /
Brc1ccc(N/N=C(/N=Nc2nn[nH]n2)c2ccccc2)cc1 | . | 17 | 91 | 62 | . | 88 | 104
CCCCc1nnn2c1C1c3cc(Br)ccc3CCN1C(=O)C2 (centres undefined) | . | . | . | / | . | / | /
Cc1c(C(=O)N(C)Cc2ccc(F)cc2)sc(=O)n1Cc1ccc(Cl)c(Cl)c1 | . | . | . | / | . | / | /
Cc1ccc(C)c(NC(=O)c2cccc3c2-c2ccccc2C3=O)c1 | / | . | . | / | . | / | /
Nc1ccc(NC(=O)c2ccccc2)c2c1C(=O)c1ccccc1C2=O | . | . | . | . | . | / | /
COc1ccc(/C=N/N2CCOCC2)cc1COc1ccc(Cl)cc1 | . | . | . | . | . | / | /
Cc1ccc(NC(=O)CN2CCN(C)CC2)cc1Br | . | . | . | . | . | / | /
CC(OC(=O)CCNS(=O)(=O)c1ccccc1)C(=O)Nc1ccc(S(=O)(=O)N2CCCCC2)cc1 (centres undefined) | . | . | . | . | . | / | /
CCN(C(=O)COC(=O)c1ccccc1Nc1ccccc1)c1c(N)n(Cc2ccccc2)c(=O)[nH]c1=O | . | . | . | . | . | / | /
